Measured values as given in ChEMBL document CHEMBL1828531, “Pyrazol-3-propanoic acid derivatives as novel inhibitors of leukotriene biosynthesis in human neutrophils” (Eur J Med Chem, 2011).

Legend:
[1] = biological target: T1, Prostaglandin G/H synthase 2 (Homo sapiens) (UniProt P35354); experiment: Inhibition of COX2-mediated 6-keto PGF1alpha production in IL1-beta stimulated human A549 cells assessed as residual activity at 10 uM after 10 mins by EIA; assay type: cell-based
T1 sequence (whole entry): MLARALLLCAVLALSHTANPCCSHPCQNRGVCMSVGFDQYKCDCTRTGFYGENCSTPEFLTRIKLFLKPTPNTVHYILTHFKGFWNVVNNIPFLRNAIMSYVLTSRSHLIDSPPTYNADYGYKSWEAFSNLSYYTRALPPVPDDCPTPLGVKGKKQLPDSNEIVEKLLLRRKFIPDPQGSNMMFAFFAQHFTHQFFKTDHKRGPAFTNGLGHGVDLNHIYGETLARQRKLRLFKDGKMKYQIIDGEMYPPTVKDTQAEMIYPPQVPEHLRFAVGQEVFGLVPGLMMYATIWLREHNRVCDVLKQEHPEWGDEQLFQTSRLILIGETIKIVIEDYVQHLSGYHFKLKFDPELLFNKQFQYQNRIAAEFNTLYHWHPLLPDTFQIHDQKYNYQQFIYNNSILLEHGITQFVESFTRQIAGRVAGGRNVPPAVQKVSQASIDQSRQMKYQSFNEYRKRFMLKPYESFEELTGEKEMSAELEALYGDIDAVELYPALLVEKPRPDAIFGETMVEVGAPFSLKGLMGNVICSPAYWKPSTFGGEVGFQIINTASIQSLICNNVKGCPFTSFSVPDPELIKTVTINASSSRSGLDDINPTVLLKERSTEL
Summary of the method: (§1)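 A549 cells stimulated with IL-1β (1 ng/ml) 72 h in DMEM with 2% FCS, trypsinized and washed. 10^6 cells/mL PBS with 1 mM CaCl2 preincubated with compound 10 min at 37 °C. 3 µM AA added for 15 min at 37 °C, stopped on ice. 6-keto PGF1α in supernatant measured by EIA.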

[2] = biological target: T2, Prostaglandin G/H synthase 2 (Homo sapiens, UniProt P35354); experiment: Inhibition of COX2-mediated 6-keto PGF1alpha production in IL1-beta stimulated human A549 cells after 10 mins by EIA; assay type: cell-based; summary of the method: as §1
T2 sequence (P35354 whole entry): T1 sequence (whole entry)

[3] = Inhibition of mPGES1-mediated PGE2 production in IL1-beta stimulated human A549 cells after 15 mins; assay type: cell-based; settings: A549, 0.25 h
Summary of the method: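 Microsomes from IL-1β (1 ng/ml, 72 h) stimulated A549 cells, diluted in 0.1 M potassium phosphate pH 7.4 with 2.5 mM glutathione. Compound or 1% DMSO added, 15 min at 4 °C. Started with 20 µM PGH2 (final), 1 min at 4 °C. Stopped with FeCl2/citric acid containing 11β-PGE2 internal standard. PGE2 by RP-C18 solid-phase extraction and peak integration.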

[4] = biological target: T3, Polyunsaturated fatty acid lipoxygenase ALOX12 (Homo sapiens) (UniProt P18054); experiment: Inhibition of 12-Lipoxygenase-mediated 12-HETE in human neutrophil assessed as residual activity at 30 uM after 15 mins by HPLC analysis
T3 sequence (whole entry): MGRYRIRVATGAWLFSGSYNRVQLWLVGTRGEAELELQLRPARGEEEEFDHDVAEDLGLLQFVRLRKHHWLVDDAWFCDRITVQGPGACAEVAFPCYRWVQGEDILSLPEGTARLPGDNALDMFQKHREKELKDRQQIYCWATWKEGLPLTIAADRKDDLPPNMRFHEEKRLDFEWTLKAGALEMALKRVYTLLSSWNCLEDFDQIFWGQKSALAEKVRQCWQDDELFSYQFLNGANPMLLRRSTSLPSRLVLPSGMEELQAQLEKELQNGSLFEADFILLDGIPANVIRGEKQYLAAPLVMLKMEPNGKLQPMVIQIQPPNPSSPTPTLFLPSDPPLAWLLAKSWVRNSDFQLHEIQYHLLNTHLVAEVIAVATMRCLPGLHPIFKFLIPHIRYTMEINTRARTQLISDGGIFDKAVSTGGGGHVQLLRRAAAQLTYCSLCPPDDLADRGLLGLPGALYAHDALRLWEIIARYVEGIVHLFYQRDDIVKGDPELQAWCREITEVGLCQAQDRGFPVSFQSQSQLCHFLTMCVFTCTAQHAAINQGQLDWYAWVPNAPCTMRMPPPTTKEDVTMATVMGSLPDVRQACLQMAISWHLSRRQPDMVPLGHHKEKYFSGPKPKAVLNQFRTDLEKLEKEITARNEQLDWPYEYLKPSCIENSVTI
Summary of the method: (§2)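 Freshly isolated human blood neutrophils, 5 × 10^6/mL in PBS pH 7.4 with 1 mg/mL glucose and 1 mM CaCl2, preincubated with compound 15 min at RT. Stimulated with 2.5 µM A23187 plus 20 µM AA for 10 min at 37 °C. Stopped with methanol/HCl, PGB1 internal standard. 12-HETE or 15-HETE measured by HPLC. Residual activity tested at 30 µM.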

[5] = biological target: T4, Polyunsaturated fatty acid lipoxygenase ALOX15 (Homo sapiens, UniProt P16050); experiment: Inhibition of 15-Lipoxygenase-mediated 15-HETE in human neutrophil after 15 mins by HPLC analysis; summary of the method: as §2
T4 sequence (P16050 whole entry): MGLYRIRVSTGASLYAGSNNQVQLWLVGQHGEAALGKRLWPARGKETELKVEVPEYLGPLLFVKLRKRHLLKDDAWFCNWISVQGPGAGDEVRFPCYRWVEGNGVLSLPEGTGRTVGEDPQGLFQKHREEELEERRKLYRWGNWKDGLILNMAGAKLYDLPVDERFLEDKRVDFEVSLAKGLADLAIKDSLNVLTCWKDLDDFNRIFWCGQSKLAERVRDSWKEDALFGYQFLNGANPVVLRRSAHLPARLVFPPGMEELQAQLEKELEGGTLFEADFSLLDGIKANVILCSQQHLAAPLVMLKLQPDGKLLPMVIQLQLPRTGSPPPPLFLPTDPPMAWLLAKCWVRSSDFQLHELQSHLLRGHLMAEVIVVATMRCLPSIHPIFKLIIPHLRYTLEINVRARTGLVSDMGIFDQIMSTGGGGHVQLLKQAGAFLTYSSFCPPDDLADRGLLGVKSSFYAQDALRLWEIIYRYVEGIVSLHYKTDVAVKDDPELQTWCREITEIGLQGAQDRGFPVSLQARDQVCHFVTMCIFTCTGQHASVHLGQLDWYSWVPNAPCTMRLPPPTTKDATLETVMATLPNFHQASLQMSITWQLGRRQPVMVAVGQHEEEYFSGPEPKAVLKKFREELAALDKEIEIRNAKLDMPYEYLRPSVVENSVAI

Structure (SMILES) | Activity [1] [%] | IC50 [2] [µM] | IC50 [3] [µM] | Activity [4] [%] | IC50 [5] [µM]
Cc1ccc(-c2cc(CCC(=O)N3CCN(Cc4ccc(C(C)(C)C)cc4)CC3)nn2-c2ccccc2)cc1 | 97 | > 10 | > 10 | 118 | > 10
CCOC(=O)C1CCN(C(=O)CCc2cc(-c3ccc(C)cc3)n(-c3ccccc3)n2)CC1 | 86.3 | > 10 | > 10 | 98 | > 10
Cc1ccc(-c2cc(CCC(=O)N3CCN(Cc4ccc(C(C)(C)C)cc4)CC3)nn2-c2ccc3ccccc3n2)cc1 | 79 | > 10 | > 10 | 111 | > 10
CCOC(=O)C1CCN(C(=O)CCc2cc(-c3ccc(C)cc3)n(-c3ccc4ccccc4n3)n2)CC1 | 66.3 | > 10 | > 10 | 91.9 | > 10
Cc1ccc(-c2cc(CCC(=O)Oc3ccc(C(C)C)cc3)nn2-c2ccc3ccccc3n2)cc1 | 97 | > 10 | > 10 | 67.8 | > 10
Cc1ccc(-c2cc(CCC(=O)Oc3ccc(C(C)C)cc3)nn2-c2ccc(Cl)nn2)cc1 | 99.9 | > 10 | > 10 | 77.1 | –
CC(C)(C)c1ccc(CN2CCN(C(=O)CCc3cc(-c4ccc(F)cc4)n(-c4ccc(Cl)nn4)n3)CC2)cc1 | 84.2 | > 10 | > 10 | 103 | > 10
Cc1ccc(-c2cc(CCC(=O)Oc3ccc(C(C)C)cc3)nn2-c2ccccc2)cc1 | 111 | > 10 | > 10 | 67.2 | > 10
CCOC(=O)C1CCN(C(=O)CCc2cc(-c3ccc(C(F)(F)F)cc3)n(-c3ccc(Cl)nn3)n2)CC1 | 78.6 | > 10 | > 10 | 90.4 | > 10
